Consider 109 compounds from PubChem BioAssay AID2648 (Johns Hopkins Ion Channel Center, 2010).

About 1,100 (0.35%) of roughly 310,000 compounds were called active.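 Rule for the calls: active = fluorescence ratio B-score, a plate-corrected score, at least three library SD, with initial intensity B-score within 5 SD; inactive = the rest.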 The entries come from a sample that favours actives as a whole.

Potassium voltage-gated channel subfamily KQT member 1 (Homo sapiens), sequence (P51787 whole entry, looked up): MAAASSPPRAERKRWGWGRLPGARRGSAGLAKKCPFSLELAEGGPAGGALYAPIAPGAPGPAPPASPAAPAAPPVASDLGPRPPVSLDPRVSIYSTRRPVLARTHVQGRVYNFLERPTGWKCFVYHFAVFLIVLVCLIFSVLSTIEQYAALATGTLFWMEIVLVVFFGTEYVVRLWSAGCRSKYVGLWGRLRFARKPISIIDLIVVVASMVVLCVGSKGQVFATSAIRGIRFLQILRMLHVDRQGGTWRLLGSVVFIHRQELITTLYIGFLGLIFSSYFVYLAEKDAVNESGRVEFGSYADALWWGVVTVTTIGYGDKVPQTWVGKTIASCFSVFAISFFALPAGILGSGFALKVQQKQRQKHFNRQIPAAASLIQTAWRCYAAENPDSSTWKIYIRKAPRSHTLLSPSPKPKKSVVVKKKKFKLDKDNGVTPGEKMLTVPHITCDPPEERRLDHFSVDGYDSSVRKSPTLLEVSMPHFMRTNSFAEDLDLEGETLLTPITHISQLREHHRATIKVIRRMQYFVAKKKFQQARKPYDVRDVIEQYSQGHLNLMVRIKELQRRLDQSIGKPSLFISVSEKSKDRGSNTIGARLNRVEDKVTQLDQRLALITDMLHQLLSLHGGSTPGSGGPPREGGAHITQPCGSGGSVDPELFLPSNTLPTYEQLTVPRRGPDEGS

The assay has as its target Potassium voltage-gated channel subfamily KQT member 1 (Homo sapiens) (UniProt P51787). Briefly: potentiators or activators of KCNQ1 channel, primary screen, cell-based, thallium flux, high-throughput (AID 2648). To be noted: CHO-K1 KCNQ1, thallium flux FluxOR fluorescence, at 10 µM; stronger effect = higher value. The essentials: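 Material: CHO-K1 cells stably expressing KCNQ1. Medium: assay buffer for compound exposure, DMSO matched across wells. Reagent: K+/Tl+ depolarizing stimulus. Compound dosing: single-concentration screen. Times: 37 °C overnight plating, 90-min dark dye load, 20-min compound pretreatment. Technique: FluxOR Tl+ flux fluorescence.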
For `S=c1ccc2ccccc2[nH]1`, the B-score entry is “inactive”.
With `CCCCn1c(=S)[nH]c2ncccc2c1=O` the figure was 10 (active).
Under `CC1CCN(C(=O)c2ccc(S(=O)(=O)Cc3cc(F)ccc3F)c([N+](=O)[O-])c2)CC1` stands “inactive”; under `Cc1ccc(-n2c(C)cc(/C=N\NC(=O)CC(=O)NC(C)C)c2C)cc1`, “inactive”.
On to `COc1ccc(-n2cc(-c3ccccc3)c3c(=S)nc[nH]c32)cc1`, for which the B-score is 8 (active).
With `CS(=O)(=O)c1sc(C(=O)NC(=S)Nc2ccc(OC(F)(F)F)cc2)c2c1C=CCC2` the figure was 11 (active); with `COC(=O)c1sc(NC(=O)c2csc3c2CCCC3)nc1C`, “inactive”.
Under `Cc1sc(NC(=O)C2=COCCO2)c(C#N)c1C` stands “inactive”; under `Cc1cc(C)c(C#N)c(SCC(=O)NN2CC(=O)N(c3ccccc3F)CC2=O)n1`, “inactive”.
Under `COc1ccc(/C=C2\SC(=N)N(c3ccc(F)cc3)C2=O)cc1` stands “inactive”; under `Cc1ccc(/C=N/NC(=O)CSc2ccccn2)o1`, “inactive”.
Regarding `CCOC(=O)c1sc(=S)n2c1[nH]c(=O)c1ccc(C(=O)OC)cc12`, the B-score is 59 (active).
With `O=C(N1CCOCC1)N1CCOCC1` the entry was “inactive”; with `O=C(COC(=O)c1ccccc1Br)Nc1nnc(-c2ccccc2)o1`, “inactive”; with `CSc1ncccc1C(=O)Nc1ccc(C)cn1`, “inactive”.
With `c1ccc(-c2cc3c(NCC4COc5ccccc5O4)ncnc3s2)cc1` (centres undefined) the entry was “inactive”.
Turning to `O=C(NCCc1ccco1)C(=O)NCCC1CCCCN1S(=O)(=O)c1ccccc1` (centres undefined), the B-score entry was “inactive”.
With `COC(=O)Cc1cnc(NC(=O)CSc2nc(C(C)C)cc(=O)[nH]2)s1` the entry was “inactive”; with `C=CCn1c(Cn2nnc3ccccc32)nnc1SCC(=O)N/N=C/c1cc(Br)cc(OC)c1O`, “inactive”; with `COc1ccc(NC(=O)C(=O)NCC(c2ccco2)N2CCc3ccccc3C2)cc1` (centres undefined), “inactive”.
In the case of `COC(=O)c1sccc1NS(=O)(=O)c1ccc(F)cc1F`, the B-score result is “inactive”.
Under `CC(C)c1ccc2c(c1)c(SC(C)(C)C)c(CC(C)(C)C(=O)O)n2Cc1ccc(Cl)cc1` stands 44 (active); under `O=C(N/N=C/c1cccnc1)c1cc2ccccc2cc1O`, “inactive”; under `Cc1ccc(S(=O)(=O)N(C)C)cc1NC(=O)COC(=O)/C=C/c1cccs1`, “inactive”.
For `CC(Oc1cccc(Cl)c1)C(=O)Nc1ccc(S(=O)(=O)Nc2ncccn2)cc1` (centres undefined), the B-score result was “inactive”.
Under `CC(=O)c1c(C)[nH]c(C(=O)OCC(=O)Nc2sc3c(c2C#N)CCCC3)c1C` stands “inactive”; under `CCn1c(=S)[nH]c2sc3c(c2c1=O)CCCCC3`, 92 (active); under `Cc1ccc(C(=O)NC(=S)Nc2ccccc2C)cc1`, “inactive”.
With `O=C(N/N=C\c1cc2c(cc1Cl)OCO2)c1ccc(Br)s1` the entry was “inactive”; with `O=C(Nc1ccc(F)c([N+](=O)[O-])c1)C1CCCO1` (centres undefined), “inactive”.
With `Oc1c(Cl)cc(Cl)c(Cl)c1Cc1c(O)c(Cl)cc(Cl)c1Cl` the figure was 87 (active).
In the case of `COc1ccc(N(CC(=O)NCc2ccc(F)cc2)C(=O)CCC(=O)Nc2nccs2)cc1`, the B-score entry was “inactive”.
With `Cc1ccc(OCC(=O)NCCCNC(=O)c2ccco2)cc1C` the entry was “inactive”.
With `COc1ccc(/C=C2/S/C(=N/N=C3\CC4CCC3(C)C4(C)C)NC2=O)cc1` (centres undefined) the figure was 23 (active); with `O=S(=O)(ON(c1ccccc1)S(=O)(=O)c1ccccc1)c1ccccc1`, “inactive”; with `CC(C)C(=O)Nc1ccc(C(=O)NNC(=O)c2cccs2)cc1`, “inactive”.
As for `COC(=O)C1=C(C(=O)OC)[C@@H]2N(C)c3ccccc3[C@@]23C[C@@H](C(=O)OC)N(C(=O)c2ccco2)C3=N1`, the B-score entry is “inactive”.
Under `O=C(NNC(=S)NC1CCCCC1)c1ccccc1Cl` stands “inactive”; under `CCN(CC)N=Nc1cccc(NC(C)=O)c1`, “inactive”.
Under `C/C(Cl)=C\Cn1c(Nc2cccc(C)c2)nc2c1c(=O)n(C)c(=O)n2C` stands “inactive”.
Under `CCc1nccn1CCC(=O)N1CCCC(N2CCN(c3ccccc3F)CC2)C1` (centres undefined) stands “inactive”.
Regarding `Cc1c(C(=O)NC(C)C2CC3CCC2C3)cccc1[N+](=O)[O-]` (centres undefined), the B-score result was “inactive”.
`O=c1c2cc(Br)ccc2nc(-c2cccc(Cl)c2)n1O`: the B-score was 89 (active).
With `CCCc1ccc(OCCNC(=O)c2ccco2)cc1` the entry was “inactive”.
With `N#CCc1ccc(OC(=O)c2cccnc2)cc1` the entry was “inactive”.
Under `O=c1c2ccccc2[nH]c(=S)n1CCN1CCC(=C(c2ccc(F)cc2)c2ccc(F)cc2)CC1` stands “inactive”; under `Cc1ccc(CNC(=O)CCC(=O)N2CC(C)Sc3ccccc32)cc1` (centres undefined), “inactive”.
In the case of `COC(=O)c1sccc1NC(=O)CSc1ccccc1NS(=O)(=O)c1cc(Cl)ccc1Cl`, the B-score is 12 (active).
As to `O=[N+]([O-])c1ccccc1S(=O)(=O)Nc1cccc2cccnc12`, the B-score entry was “inactive”.
With `Cc1ccc(N(CC(=O)NC2CCCCC2)C(=O)CCCC(=O)Nc2ccccn2)c(C)c1` the entry was “inactive”; with `O=C(CNS(=O)(=O)c1ccc(Br)s1)NCc1ccc2c(c1)OCO2`, “inactive”; with `Cc1nnc(Nc2ccccc2F)s1`, “inactive”.
With `CCCCn1c(=S)[nH]c2ccccc2c1=O` the figure was 18 (active); with `CC1CCN(c2ccc(-c3ccc(NC(=O)c4ccco4)cc3)nn2)CC1`, “inactive”.
Under `CN(/N=C/c1ccccc1)C(=S)c1ccccc1` stands “inactive”; under `CC(C)(C)c1ccc(Cn2nnc3c(=O)[nH]c(C4CCCN(C(=O)c5ccco5)C4)nc32)cc1` (centres undefined), “inactive”; under `Cc1ccc(S(=O)(=O)N(CC(=O)NCCSC2CCCCC2)c2ccccc2F)cc1`, “inactive”.
Consider `COc1ccc(C(=O)NNC(=S)NC(=O)c2ccccc2[N+](=O)[O-])cc1`, for which the B-score entry is “inactive”.
Under `Fc1cc(F)c2nc(Nc3nc4c(F)cccc4s3)sc2c1` stands 37 (active).
With `CCCc1nc2sc3c(c2c(=O)n1NC(=O)CCCl)CCCC3` the entry was “inactive”.
As for `Cc1cccc(NC(=S)NCCN(C2CCCCC2)C2CCCC2)c1`, the B-score entry was “inactive”.
As for `CC(=O)C12CC(C)=C(C)CC1CC1C3CCC4=CC(=O)CCC4(C)C3CCC12C` (centres undefined), the B-score entry is “inactive”.
Under `Nc1ncnc(Nc2cccc(Cl)c2Cl)n1` stands “inactive”; under `CC1CCN(S(=O)(=O)c2ccc3c(ccn3CC(=O)O)c2)CC1`, “inactive”; under `COc1cc(C(=O)NCC(=O)NCCSc2ccc(Br)cc2)cc(OC)c1OC`, “inactive”.
For `O=C(N1CCCCC1)N1CCN(C(=O)N2CCCCC2)CC1`, the B-score was 10 (active).
Under `CCCCNC(=O)C1CCCNC1=O` (centres undefined) stands “inactive”; under `Cc1sc2ncnc(N3CCC(C(=O)Nc4nc5ccc(Cl)cc5s4)CC3)c2c1C`, “inactive”; under `CC(=O)Nc1sc2c(c1C(c1cccc(F)c1)N1CCN(CCO)CC1)CCCC2` (centres undefined), “inactive”.
Under `CCCCNC(=O)c1ccc(-n2c(=S)[nH]c3ccccc3c2=O)cc1` stands “inactive”.
With `Cc1ccc(S(=O)(=O)Nc2ccc3ncccc3c2)cc1` the entry was “inactive”; with `O=C(CSc1nccc(=O)[nH]1)Nc1ccc(N2CCOCC2)c(Cl)c1`, “inactive”; with `O=C(NC1=NCCS1)[C@H](Cc1ccccc1)N1C(=O)c2ccccc2C1=O`, “inactive”.
Consider `Oc1ccc2ccccc2c1N=Nc1nccs1`, for which the B-score was 21 (active).
Under `CCOc1ccc(C(c2c(C)[nH][nH]c2=O)c2c(C)[nH][nH]c2=O)cc1OCC` stands “inactive”.
Under `O=C1NC(c2cccc(Cl)c2)Nc2ccccc21` (centres undefined) stands “inactive”; under `COc1cccc2sc(NNC(=O)c3nc4ccccc4s3)nc12`, 28 (active); under `O=C(CSc1nncn1-c1cccnc1)N1CCOCC1`, “inactive”.
With `COc1cccc2sc(Nc3nc(C)c(C(C)=O)s3)nc12` the entry was “inactive”; with `O=C(Nc1ccccc1)c1cc2ccccc2[nH]1`, “inactive”; with `Cc1cccc(/C(N)=N/OC(=O)c2ccccc2Cl)c1`, “inactive”.
With `Cc1ccc(NC(=O)c2cc3ccccc3o2)cc1`, the B-score result is “inactive”.
Under `Cn1nnnc1-c1cc(Cl)cc(Cl)c1` stands “inactive”.
Under `COc1cc(NS(=O)(=O)c2ccc3ccccc3c2)c2ncccc2c1` stands 14 (active); under `Cc1cccc(-n2c(C)cc(/C=N\NC(=O)c3cccs3)c2C)c1`, “inactive”; under `COc1ccc(C(=O)n2nc(-c3ccc(C)cc3)nc2N)cc1OC`, “inactive”.
Under `FC(F)(F)Oc1ccc(NC(=S)NCc2ccccc2)cc1` stands “inactive”; under `O=C1CCCc2c1nc(-c1cccc(Cl)c1)n2O`, “inactive”; under `COc1cccc2sc(N(CCCN(C)C)C(=O)CCS(=O)(=O)c3ccccc3)nc12`, 8 (active).
For `O=C(COc1cc2oc(=O)c3c(c2cc1Cl)CCC3)NCCCN1CCOCC1`, the B-score entry was “inactive”.
With `CC(C)(C)C1CCc2c(sc3nc(SCC(N)=O)nc(N)c23)C1` (centres undefined) the entry was “inactive”.
With `CC(CC(=O)Nc1ccccc1)n1ccnc1` (centres undefined) the entry was “inactive”.
Under `Cc1cccc(-n2c(C)cc(/C=N/NC(N)=S)c2C)c1` stands 8 (active).
For `O=C(O)C1CCCN1S(=O)(=O)c1ccc(Br)cc1` (centres undefined), the B-score entry was “inactive”.
Under `S=c1[nH]c2ccccc2c2ccccc12` stands 7 (active); under `CCc1[nH]nc(C(=O)N2CCCC(CNS(=O)(=O)c3cccs3)C2)c1C` (centres undefined), “inactive”.
Under `CC1CCN(S(=O)(=O)c2ccc(NC(=O)C3CC(=O)N(c4ccccc4)C3)cc2)CC1` (centres undefined) stands “inactive”; under `CC1(C)C2CC[C@]3(C)C(CC=C4[C@@H]5C[C@@](C)(CO)CC[C@]5(C(=O)O)CC[C@]43C)[C@@]2(C)CC[C@@H]1O` (some centres undefined), “inactive”.
With `CC1(C)CC[C@]2(C(=O)O)CC[C@]3(C)C(=CCC4[C@@]5(C)CC[C@H](O)C(C)(C)C5[C@H](O)C[C@]43C)[C@@H]2C1` (some centres undefined) the figure was 10 (active); with `C/C(=N/NC(=S)Nc1ccccc1)c1ccc2c(c1)OCO2`, “inactive”; with `CCCCn1c(N)c(N(CCC(C)C)C(=O)CC2OC(=O)c3ccccc32)c(=O)[nH]c1=O` (centres undefined), “inactive”.
As to `COc1ccc(-n2c(-c3ccc(OC)c(OC)c3)n[nH]c2=S)cc1`, the B-score result is “inactive”.
`O=C(CCN1C(=O)c2ccccc2C1=O)NCCN1CCOCC1`: the B-score result was “inactive”.
Under `Clc1cccc(N=C2NN=C(c3ccc4c(c3)OCCO4)CS2)c1` stands “inactive”; under `Cc1c(N=Nc2ccc(N(C)C)cc2)c(=O)n(-c2ccccc2)n1C`, “inactive”.
With `CN1CCCN(C(=O)C2CCCCC2)CC1` the entry was “inactive”; with `Nc1ccc(N=Nc2ccccc2Cl)c(N)n1`, “inactive”.
As to `CCc1ccc(NC(=O)C(=O)NNC(=O)c2cccs2)cc1`, the B-score was 54 (active).
Under `Cc1cccc(OCC(=O)NC(=S)Nc2ccccc2N2CCOCC2)c1` stands “inactive”.
